ChEMBL document CHEMBL4138255, “Discovery of a Slow Tight Binding LPA1 Antagonist (ONO-0300302) for the Treatment of Benign Prostatic Hyperplasia” (ACS Med Chem Lett, 2017)
pIC50, pKd: −log10 of the molar value. Activity calls are given as the source filed them. The rule behind the calls is not given here.

Tests used:
[1] = target: T1, Lysophosphatidic acid receptor 1 (Homo sapiens, UniProt Q92633); assay: Antagonist activity at recombinant human LPA1 expressed in CHO cells assessed as reduction in LPA-induced intracellular calcium level pretreated followed by LPA addition by Fura-2-AM dye based fluorescence assay; type: functional, cell-based
T1 sequence (Q92633 whole entry): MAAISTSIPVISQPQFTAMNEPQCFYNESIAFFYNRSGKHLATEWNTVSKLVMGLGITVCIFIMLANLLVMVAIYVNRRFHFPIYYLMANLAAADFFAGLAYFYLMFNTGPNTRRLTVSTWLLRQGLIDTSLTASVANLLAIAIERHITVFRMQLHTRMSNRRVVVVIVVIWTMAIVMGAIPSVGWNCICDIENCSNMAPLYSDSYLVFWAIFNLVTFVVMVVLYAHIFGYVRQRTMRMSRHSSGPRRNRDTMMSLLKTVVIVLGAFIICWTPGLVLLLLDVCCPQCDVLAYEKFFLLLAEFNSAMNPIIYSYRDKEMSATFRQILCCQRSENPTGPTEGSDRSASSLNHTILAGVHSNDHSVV
Procedure, shortened: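 LPA-induced Ca²⁺ mobilization in CHO cells stably expressing the LPA1 receptor, with 10 min incubation. IC50 was obtained by nonlinear regression of 4-point dose–response curves, with 95% confidence intervals.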

[2] = target: T1, Lysophosphatidic acid receptor 1; assay: Binding affinity to recombinant human LPA1 expressed in CHO cell membranes measured after 0.5 hrs by scintillation counting method; conditions: for Bmax: tested as the 3H-labelled form
[3] = target: T1, Lysophosphatidic acid receptor 1; assay: Binding affinity to recombinant human LPA1 expressed in CHO cell membranes measured after 1 hr by scintillation counting method; conditions: for Bmax: tested as the 3H-labelled form
[4] = target: T1, Lysophosphatidic acid receptor 1; assay: Binding affinity to recombinant human LPA1 expressed in CHO cell membranes measured after 2 hrs by scintillation counting method; conditions: for Bmax: tested as the 3H-labelled form
[5] = target: T1, Lysophosphatidic acid receptor 1; assay: Binding affinity to recombinant human LPA1 expressed in CHO cell membranes measured after 4 hrs by scintillation counting method; conditions: for Bmax: tested as the 3H-labelled form
[6] = target: T1, Lysophosphatidic acid receptor 1; assay: Binding affinity to recombinant human LPA1 expressed in CHO cell membranes measured after 2 hrs at 4 degC by scintillation counting method
[7] = target: T1, Lysophosphatidic acid receptor 1; assay: Binding affinity to recombinant human LPA1 expressed in CHO cell membranes measured after 2 hrs at room temperature by scintillation counting method
[8] = target: T1, Lysophosphatidic acid receptor 1; assay: Binding affinity to recombinant human LPA1 expressed in CHO cell membranes measured after 2 hrs at 37 degC by scintillation counting method
[9] = Half life in rat microsomes in presence of NADPH; type: ADME, Microsome
[10] = Half life in human microsomes in presence of NADPH; type: ADME, Microsome
[11] = test system: Rattus norvegicus; assay: Inhibition of LPA-induced increase of intraurethral pressure in rat at 3 mg/kg, po measured after 6 hrs relative to control; type: functional
Procedure, shortened: (§1)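 Conscious rats were given compound or vehicle (20% STPG) orally, 3 mg/kg. At 1, 3, 6, 9, 12, 18 or 24 h, LPA (300 μg/kg) was injected i.v. and intraurethral pressure was measured under short-term anesthesia. Inhibition was calculated versus vehicle. ID50 was determined from oral dose–response at 1 h.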

[12] = test system: Rattus norvegicus; assay: Inhibition of LPA-induced increase of intraurethral pressure in rat at 3 mg/kg, po measured after 3 hrs relative to control; type: functional; procedure, shortened: as §1
[13] = test system: Rattus norvegicus; assay: Inhibition of LPA-induced increase of intraurethral pressure in po dosed rat measured after 1 hr; type: functional; conditions: for ED50: read-out: ID50 (the source's name); procedure, shortened: as §1
[14] = target: Lysophosphatidic acid receptor 1 (Rattus norvegicus) (UniProt P61794); assay: Antagonist activity at LPA1 in CD(SD)IGS rat urethra assessed as inhibition of LPA-induced urethra contraction at 1 uM pretreated for 30 mins followed by LPA addition; type: functional
Chain of Lysophosphatidic acid receptor 1 (Rattus norvegicus) (P61794 whole entry): as the sequence (Q92633 whole entry) above, with I4A, I8S, P22Q, H40Y, I61V, E193D, N194H, I269V, S331N, T335N counted along it
Procedure, shortened: (§2)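 Isolated rat urethra. Contraction to 10 μM LPA was recorded as 100% control. Medium was exchanged, then 1 μM test compound was added for 30 min and contraction to 10 μM LPA recorded. Tissue was washed with compound-free medium three times every 10 min before each LPA re-challenge, two wash-out rounds. Expressed as % inhibition, mean ± SD, n = 3.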

[15] = target: Lysophosphatidic acid receptor 1 (Rattus norvegicus) (UniProt P61794); assay: Antagonist activity at LPA1 in CD(SD)IGS rat urethra assessed as inhibition of LPA-induced urethra contraction at 1 uM pretreated for 30 mins prior to LPA addition followed by compound washout every 10 minutes for 2 times and subsequent LPA stimulation; type: functional; procedure, shortened: as §2
[16] = test system: Rattus norvegicus; assay: Inhibition of LPA-induced increase of intraurethral pressure in po dosed rat measured after 6 hrs; type: functional; procedure, shortened: as §1
[17] = Total clearance in rat at 1 mg/kg, iv; type: ADME, organism-based; conditions: in vivo
[18] = test system: Rattus norvegicus; assay: Inhibition of LPA-induced increase of intraurethral pressure in rat at 3 mg/kg, po measured after 1 hr relative to control; type: functional; procedure, shortened: as §1
[19] = test system: Canis familiaris; assay: Inhibition of LPA-induced increase of intraurethral pressure in dog at 1 to 3 mg/kg, po measured up to 24 hrs; type: functional, organism-based; conditions: Canis lupus familiaris
Procedure, shortened: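 Conscious dogs were dosed orally at 1 or 3 mg/kg. LPA (300 μg/kg i.v.) was injected at 0.5, 1, 2, 4, 6, 9, 12 and 24 h, and intraurethral pressure was measured in conscious animals. Response was expressed as % of each dog's predose (0 h) IUP.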

[20] = test system: Rattus norvegicus; assay: Inhibition of LPA-induced increase of intraurethral pressure in rat at 3 mg/kg, po measured up to 12 hrs relative to control; type: functional; procedure, shortened: as §1
[21] = test system: Rattus norvegicus; assay: Inhibition of LPA-induced increase of intraurethral pressure in rat at 3 mg/kg, po measured at 18 hrs relative to control; type: functional; procedure, shortened: as §1
[22] = test system: Canis familiaris; assay: Inhibition of LPA-induced increase of intraurethral pressure in dog at 1 mg/kg, po measured after 24 hrs relative to control; type: functional; conditions: Canis lupus familiaris
[23] = target: T1, Lysophosphatidic acid receptor 1; assay: Antagonist activity at recombinant human LPA1 expressed in CHO cell […] pretreated for 24 hrs prior to Fura-2-AM dye addition for 1 hr followed by LPA stimulation measured after 3 mins by fluorescence assay; type: functional, cell-based
Procedure, shortened: (§3)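 Ca²⁺ mobilization in CHO cells stably expressing LPA1. Compound was added at cell seeding and incubated 24 h, and was held at the same concentration through Ca²⁺-indicator loading and LPA stimulation. In the wash-out variant, compound was removed before LPA stimulation. IC50 was obtained with 95% confidence intervals.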

[24] = target: T1, Lysophosphatidic acid receptor 1; assay: Antagonist activity at recombinant human LPA1 expressed in CHO cell […] pretreated for 24 hrs prior to Fura-2-AM dye addition for 1 hr followed by compound washout and subsequent LPA stimulation measured after 3 mins by fluorescence assay; type: functional, cell-based; procedure, shortened: as §3

COc1cc(C(=O)C(CCCc2ccccc2)Cc2ccc(CC(=O)O)cc2)cc(OC)c1C (stereo not given)
pIC50 [1]: 6.34

[3H]C(C(=O)O)C([3H])c1ccn(C[C@H](CC2Cc3ccccc3C2)[C@H](O)c2cc(OC)c(C)c(OC)c2)c1 (stereo not given in full)
pKd [2]: 8.63
pKd [3]: 8.90
pKd [4]: 9.13
pKd [5]: 9.31
pKd [6]: 7.65
pKd [7]: 9.13
pKd [8]: 9.47

COc1cc([C@@H](O)[C@@H](CCCc2ccccc2)Cn2ccc(C(=O)O)c2)cc(OC)c1C
pIC50 [1]: 6.92

COc1cc([C@@H](O)[C@@H](CCCc2ccccc2)Cn2nc(C)c(CC(=O)O)c2C)cc(OC)c1C
pIC50 [1]: 6.28

[3H]C(CN(Cc1ccc(CC(=O)O)cc1)C(=O)c1cc(OC)c(C)c(OC)c1)C([3H])c1ccccc1 (stereo not given)
pKd [2]: 8.09
pKd [3]: 8.18
pKd [4]: 8.22
pKd [5]: 7.99

COc1cc([C@@H](O)[C@@H](CCCc2ccsc2)Cn2ccc(CCC(=O)O)c2)cc(OC)c1C
pIC50 [1]: 7.42
half-life [9]: < 15 min
half-life [10]: 66 min
inhibition [11]: inactive
inhibition in vivo at 3 mg/kg [12]: 70%

COc1cc([C@@H](O)[C@@H](CCCc2ccccc2)Cn2cc(CC(=O)O)cn2)cc(OC)c1C
pIC50 [1]: 7.52

COc1cc([C@@H](O)[C@@H](CCCc2cccs2)Cn2ccc(CCC(=O)O)c2)cc(OC)c1C
pIC50 [1]: 7.35
half-life [9]: < 15 min
half-life [10]: 75 min
inhibition [11]: inactive
inhibition in vivo at 3 mg/kg [12]: 70%

COc1cc([C@@H](O)[C@@H](CCCc2ccccc2)Cn2cnc(CC(=O)O)c2)cc(OC)c1C
pIC50 [1]: 6.74

COc1cc([C@@H](O)[C@@H](CCCc2ccccc2)Cc2ccc(CC(=O)O)cc2)cc(OC)c1C
pIC50 [1]: 7.21
inhibition [13]: Dose-dependent effect
ED50 [13]: 0.97 mg/kg
inhibition [14]: Active
inhibition [15]: Active

COc1cc(C(=O)N(CCCc2ccccc2)Cc2ccc(CC(=O)O)cc2)cc(OC)c1C
inhibition [14]: Active
inhibition [15]: inactive
Bmax [2]: 3420 cpm
Bmax [3]: 3560 cpm
Bmax [4]: 2450 cpm
Bmax [5]: 2740 cpm

COc1cc([C@@H](O)[C@@H](CCCc2ccccc2)Cn2ccc(CC(=O)O)c2)cc(OC)c1C
pIC50 [1]: 7.89
half-life [9]: < 15 min
half-life [10]: 49 min
ED50 [13]: 0.6 mg/kg
inhibition (INH) [16]: 33%
clearance [17]: 50.1 mL/min/kg
inhibition [18]: Active
inhibition in vivo at 3 mg/kg [11]: 33%

COc1cc(C(=O)N(C/C=C/c2ccccc2)Cc2ccc(CC(=O)O)cc2)cc(OC)c1C
pIC50 [1]: < 6.00
half-life [9]: > 200 min
half-life [10]: 163 min

COc1cc([C@@H](O)[C@@H](CCCc2ccccc2)Cn2ccc(CCC(=O)O)c2)cc(OC)c1C
pIC50 [1]: 7.66

COc1cc([C@@H](O)[C@@H](CC2Cc3ccccc3C2)Cn2ccc(CC(=O)O)c2)cc(OC)c1C
pIC50 [1]: 7.21
half-life [9]: 34 min
half-life [10]: 65 min
clearance [17]: 19.2 mL/min/kg
inhibition [19]: Active
inhibition in vivo at 3 mg/kg [20]: 52%

COc1cc([C@@H](O)[C@@H](CCCc2ccsc2)Cn2ccc(CC(=O)O)c2)cc(OC)c1C
pIC50 [1]: 7.64
half-life [9]: < 15 min
half-life [10]: 60 min
clearance [17]: 16.4 mL/min/kg
inhibition in vivo at 3 mg/kg [18]: 75%
inhibition in vivo at 3 mg/kg [11]: 23%

COc1cc([C@@H](O)[C@@H](CCCc2ccccc2)Cn2ccc(CC(=O)O)n2)cc(OC)c1C
pIC50 [1]: 7.49

COc1cc([C@@H](O)[C@@H](CCCc2ccccc2)Cn2cc(CCC(=O)O)cn2)cc(OC)c1C
pIC50 [1]: 7.47

COc1cc([C@@H](O)[C@@H](CCCc2cccs2)Cn2ccc(CC(=O)O)c2)cc(OC)c1C
pIC50 [1]: 7.54
half-life [9]: < 15 min
half-life [10]: 82 min
inhibition [11]: inactive
inhibition in vivo at 3 mg/kg [12]: 70%

COc1cc([C@@H](O)[C@@H](CC2Cc3ccccc3C2)Cn2ccc(CCC(=O)O)c2)cc(OC)c1C
pIC50 [1]: 7.07
half-life [9]: 15 min
half-life [10]: 79 min
clearance [17]: 20.5 mL/min/kg
inhibition [19]: Active
inhibition in vivo at 3 mg/kg [21]: 47%
inhibition in vivo at 1 mg/kg [22]: 30%
Bmax [2]: 974 cpm
Bmax [3]: 973 cpm
Bmax [4]: 942 cpm
Bmax [5]: 956 cpm
Bmax ([6]; tested as the 3H-labelled form): 1030 cpm
Bmax ([7]; tested as the 3H-labelled form): 942 cpm
Bmax ([8]; tested as the 3H-labelled form): 1110 cpm
pIC50 [23]: 9.80
pIC50 [24]: 9.72

COc1cc([C@@H](O)[C@@H](CCCc2ccccc2)Cn2ccc(CCC(=O)O)n2)cc(OC)c1C
pIC50 [1]: 7.40
